Experimental data from PMC3064895 (Cancer Chemotherapy and Pharmacology, 2010).
Values joined by “and” are separate entries in the source; they are usually repeats but may differ in a detail not shown here. Equal entries are not always repeated. Where two headings read alike, the source gives them in different places.

Assays:
[1] = Supine blood pressure and heart rate; format: in vivo, patients with advanced cancer; conditions: for Mean (SD) maximal change from baseline in supine HR / Mean (SD) maximal change from baseline in supine diastolic BP / Mean (SD) maximal change from baseline in supine systolic BP: over 12-h period; for Mean increase from baseline in diastolic BP, individual patient / Mean increase from baseline in systolic BP, individual patient: patient with confirmed PR
[2] = cited from earlier work; for Incidence of treatment-emergent cardiac ischemia/infarction AEs: final safety analysis
[3] = QT/QTc interval on 12-lead Holter ECG; format: in vivo, patients with advanced cancer
[4] = observational study by Schmidinger et al.; cited from earlier work
[5] = Safety: adverse events by NCI-CTCAE v3.0; format: in vivo, patients with advanced cancer; conditions: N = 53
Method in brief: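 Patients with advanced cancer took the oral kinase inhibitor at 400 mg bid, continuously, in 28-day cycles. Safety, including laboratory tests, was checked at screening, at baseline and on day 1 of each cycle. Treatment-emergent AEs were graded by NCI-CTCAE v3.0 for incidence, severity, seriousness and drug relationship, and summarized descriptively for all patients with ≥1 dose.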

[6] = 2 h post-dose, Day 1 of cycle 2
[7] = 4 h post-dose, Day 1 of cycle 2
[8] = 6 h post-dose, Day 1 of cycle 2
[9] = 8 h post-dose, Day 1 of cycle 2
[10] = 12 h post-dose, Day 1 of cycle 2
[11] = at t max, Day 1 of cycle 2, listed as Sorafenib
[12] = Day 1 of cycle 2, listed as Sorafenib
[13] = retrospective analysis of 18 studies of sorafenib monotherapy
[14] = over 12-h period, Day 1 of cycle 2
[15] = over 12-h period, Day 1 of cycle 2, listed as Sorafenib

## CNC(=O)c1cc(Oc2ccc(NC(=O)Nc3ccc(Cl)c(C(F)(F)F)c3)cc2)ccn1 [sorafenib]
[1]; [6]
  Mean (SD) change from baseline in supine HR: −5.4 (9.2) bpm
[1]; 2 h post-dose, Day 1 of cycle 5
  Mean (SD) change from baseline in supine HR: −0.03 (7.1) bpm
[1]; [7]
  Mean (SD) change from baseline in supine HR: −4.0 (8.8) bpm
[1]; 4 h post-dose, Day 1 of cycle 5
  Mean (SD) change from baseline in supine HR: 0.1 (9.2) bpm
[1]; [8]
  Mean (SD) change from baseline in supine HR: −6.0 bpm
[1]; 6 h post-dose, Day 1 of cycle 2, listed as Sorafenib
  Mean (SD) change from baseline in supine HR: −6.0 (8.9) bpm
[1]; 6 h post-dose, Day 1 of cycle 5
  Mean (SD) change from baseline in supine HR: 0 (8.7) bpm
[1]; [9]
  Mean (SD) change from baseline in supine HR: −4.2 (11.3) bpm
[1]; 8 h post-dose, Day 1 of cycle 5
  Mean (SD) change from baseline in supine HR: 0.7 (8.6) bpm
[1]; [10]
  Mean (SD) change from baseline in supine HR: −5.8 (13.3) bpm
[1]; 12 h post-dose, Day 1 of cycle 5
  Mean (SD) change from baseline in supine HR: 1.6 (10.0) bpm
[1]; Day 1 of cycle 5, sorafenib 400 mg bid
  Patients with BP ≥150/90 mm Hg at t max: 2 n (%)
[1]; Pre-dose, Day 1 of cycle 2
  Mean (SD) change from baseline in supine HR: −4.4 (8.1) bpm
[1]; Pre-dose, Day 1 of cycle 5
  Mean (SD) change from baseline in supine HR: −2.9 (10.0) bpm
[1]; after 1 cycle
  Patients who exceeded 150/90 mm Hg (both systolic and diastolic): Four
  Patients who exceeded a systolic reading of 150 mm Hg only: 4 patients
  Patients with a diastolic reading surpassing 90 mm Hg only: 2 patients
  Mean increase from baseline in diastolic BP, individual patient: 31.0 mm Hg
  Mean increase from baseline in systolic BP, individual patient: 44.5 mm Hg
[1]; after 1 cycle (6% at baseline)
  Patients who had become hypertensive: Thirty-two
[1]; after both 1 and 4 cycles
  Increase in both systolic and diastolic BP at t max: 11–12 mm Hg
[1]; at cycle 4
  Patients hypertensive: 13%
[1]; at t max, Day 1 of cycle 2
  Mean (SD) change from baseline in supine HR: −6.6 bpm
[1]; [11]
  Mean (SD) change from baseline in supine HR: −6.6 (10.6) bpm
[1]; at t max, Day 1 of cycle 5
  Mean (SD) change from baseline in supine HR: −3.3 bpm
[1]; at t max, Day 1 of cycle 5, listed as Sorafenib
  Mean (SD) change from baseline in supine HR: −3.3 (7.3) bpm
[1]; during treatment with sorafenib
  Patients who started receiving antihypertensive medications during treatment: Three
[1]; Day 1 of cycle 2
  Mean (SD) maximal change from baseline in supine HR: 2.9 (±8.2) bpm
  Mean (SD) maximal change from baseline in supine diastolic BP: 19.8 (±9.0) mm Hg
  Mean (SD) maximal change from baseline in supine systolic BP: 27.7 (±18.5) mm Hg
[1]; [12]
  Mean (SD) maximal change from baseline in supine HR: 2.9 (8.2) bpm
  Mean (SD) maximal change from baseline in supine diastolic BP: 19.8 (9.0) mm Hg
  Mean (SD) maximal change from baseline in supine systolic BP: 27.7 (18.5) mm Hg
[1]; Day 1 of cycle 5
  Mean (SD) maximal change from baseline in supine HR: 8.3 (±6.8) bpm
  Mean (SD) maximal change from baseline in supine diastolic BP: 22.0 (11.2) mm Hg
  Mean (SD) maximal change from baseline in supine systolic BP: 24.8 (14.4) mm Hg
[1]; Day 1 of cycle 5, listed as Sorafenib
  Mean (SD) maximal change from baseline in supine HR: 8.3 (6.8) bpm
[1]; after 4 cycles
  Mean increase from baseline in diastolic BP, individual patient: 40.8 mm Hg
  Mean increase from baseline in systolic BP, individual patient: 29.3 mm Hg
[2]; RCC phase III, patients who crossed over from placebo to sorafenib
  Patients reporting cardiac ischemia/infarction AEs: 1.4%
[2]; randomized phase III HCC study, placebo […]
  Incidence of treatment-emergent cardiac ischemia/infarction AEs: 2.7%
[2]; randomized phase III RCC study, placebo 0.4%
  Incidence of treatment-emergent cardiac ischemia/infarction AEs: 2.9%
[2]; [13]
  Overall rate of CHF: 1.6%
  Overall rate of MI: 1.5%
  Treatment-emergent hypertension: 18.6%
[3]; [6]
  Mean (SD) change from baseline in QTcB: 0.5 (18.0) ms
[3]; [7]
  Mean (SD) change from baseline in QTcB: 2.0 (20.2) ms
[3]; [8]
  Mean (SD) change from baseline in QTcB: 1.6 (17.3) ms
[3]; [9]
  Mean (SD) change from baseline in QTcB: 0.2 (16.1) ms
[3]; [10]
  Mean (SD) change from baseline in QTcB: 2.9 (17.2) ms
[3]; Pre-dose, Day 1 of cycle 2
  Mean (SD) change from baseline in QTcB: 1.1 (18.3) ms
[3]; at any time during the study
  Patients with a QTcB or QTcF value >500 ms: No patient
[3]; at t max, Day 1 of cycle 2
  Mean (SD) change from baseline in QTcB: 4.2 ms and 4 ms
[3]; [11]
  Mean (SD) change from baseline in QTcB: 4.2 (19.2) ms
[3]; during the study
  Patients with a ≥60-ms change from baseline in QTcB or QTcF: no patient
[3]; [14]
  Mean (SD) maximal change from baseline in QT: 32.9 (24.1) ms
  Mean (SD) maximal change from baseline in QTcB: 16.4 ms and 16 ms
  Mean (SD) maximal change from baseline in QTcF: 19.8 ms and 20 ms
[3]; [15]
  Mean (SD) maximal change from baseline in QTcB: 16.4 (15.3) ms
  Mean (SD) maximal change from baseline in QTcF: 19.8 (14.4) ms
[3]; over 12 h, after 1 cycle
  Mean increases from baseline by time point, QTcB (range): 0.2 to 2.9 ms
  Mean increases from baseline by time point, QTcF (range): 4.2 to 5.8 ms
[3]; patient with maximum prolongation, after 1 cycle, baseline 396.7 ms
  QTcF value, individual patient: 446.3 ms
[4]
  Incidence of ≥10 LVEF(%) reduction: 5%
[5]
  Alopecia, drug-related, Grade ≥3: 0 (0) n (%)
  Alopecia, drug-related, all grades: 13 (25) n (%)
  Dermal change, drug-related, Grade ≥3: 0 (0) n (%)
